Experimental data published in PubChem BioAssay AID504469 (NMMLSC, 2011).
Calls of active or inactive are those of the source.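 Rule for the calls: active = compounds whose fitted GFP dose response EC50 is at or below 33 microM; inactive = the rest.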

Assays:
[1] = yeast TOR reporter LAP4-GFP level changes – cell-based, KU SAR set 2, flow cytometry, SAR follow-up (AID 504469); conditions: S. cerevisiae LAP4-GFP strain, flow cytometry fluorescence, 3 h
How it was run: (§1)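 System: S. cerevisiae LAP4-GFP yeast strain; buffer or medium: synthetic complete medium; incubation: compound exposure 3 h at 30 °C with rotation; signal: Flow-cytometric GFP fluorescence in kMESF units; read-out basis: EC50 of background-corrected GFP signal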

[2] = tested on: S. cerevisiae LAP4-GFP strain, flow cytometry fluorescence, 3 h; assay: as above
How it was run: as §1

Row | SMILES | GFP fluorescence (kMESF) ([1]; at 100 µM (top of the series)) | GFP fluorescence (kMESF) ([1]; at 300 µM (top of the series)) | other results
1 | CNc1nc(N)c([N+](=O)[O-])c(Nc2cccc(Oc3ccccc3)c2)n1 | 6.57 kMESF (inactive) |  | 
2 | CCOC(=O)c1c(N)nc(NC)nc1Nc1cccc(F)c1 |  | 4.41 kMESF (inactive) | 
3 | COc1ccccc1-c1cc(Nc2cc(C)[nH]n2)nc(NCc2ccccc2)n1 |  | 4.66 kMESF (inactive) | 
4 | COC(=O)c1cccc(-c2cc(Nc3cc(C)[nH]n3)nc(NCc3ccccc3)n2)c1 |  | 4.28 kMESF (inactive) | 
5 | CNc1nc(N)c([N+](=O)[O-])c(Nc2cccc(Br)c2)n1 | 6.21 kMESF (inactive) |  | 
6 | CNc1nc(N)cc(Oc2cccc(Cl)c2)n1 |  | 4.73 kMESF (inactive) | 
7 | COc1cccc(-c2cc(Nc3cc(C)[nH]n3)nc(NCc3ccccc3)n2)c1 |  | 4.54 kMESF (inactive) | 
8 | CNc1nc(N)cc(Nc2cccc(Cl)c2)n1 |  |  | EC50 [2]: 101 µM (inactive)
9 | CCNc1nc(N)c([N+](=O)[O-])c(Nc2cccc(Cl)c2)n1 | 6.21 kMESF (inactive) |  | 
10 | CCNc1nc(NC2CCCCC2)c([N+](=O)[O-])c(N2CCOCC2)n1 | 6.5 kMESF (inactive) |  | 
11 | Cc1cc(Nc2cc(-c3ccccc3)nc(NCc3ccccc3)n2)n[nH]1 |  | 4.41 kMESF (inactive) | 
12 | CNc1nc(N)cc(Nc2ccccc2F)n1 |  | 4.66 kMESF (inactive) | 
13 | CNc1nc(N)c([N+](=O)[O-])c(Nc2cccc(OC)c2)n1 | 6.21 kMESF (inactive) |  | 
14 | CNc1nc(N)c(C(=O)c2ccc(C)c(C)c2)c(Nc2cccc(Cl)c2)n1 |  |  | EC50 [2]: 80.9 µM (inactive)
15 | Cc1cc(Nc2cc(Nc3ccccc3)nc(NCc3ccccc3)n2)n[nH]1 |  | 4.28 kMESF (inactive) | 
16 | O=[N+]([O-])c1c(NC2CCCCC2)nc(NCc2ccccc2)nc1N1CCOCC1 |  | 4.34 kMESF (inactive) | 
17 | CNc1nc(NC2CCCCC2)c([N+](=O)[O-])c(N2CCOCC2)n1 | 6.42 kMESF (inactive) |  | 
18 | CNc1nc(N)c([N+](=O)[O-])c(Nc2ccccc2Br)n1 | 6.28 kMESF (inactive) |  | 
19 | CNc1nc(NC)c([N+](=O)[O-])c(Nc2cccc(Cl)c2)n1 | 6.28 kMESF (inactive) |  | 
20 | CNc1nc(N)c([N+](=O)[O-])c(Nc2ccccc2F)n1 | 6.21 kMESF (inactive) |  | 
